# An excerpt weighted towards active compounds, which were near 3.8% of everything screened.
# FN deposition inh: fibronectin deposition inhibition; AH1F fibroblasts, Alexa488-fibronectin deposition fluorescence, overnight; inhibition, % at 12.6 µM; actives 0.086% (n = 350,000);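 active = mean inhibition across replicates of 30% or more, regardless of how many single replicates reach that level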
#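 test system = AH1F fibroblasts assembling fluorescent fibronectin matrix | quantity = 10000 AH1F cells per well | buffer or medium = DMEM plus 2% serum, read in PBS | doses = single dose, pinned | incubation = 1 h cell attachment, overnight exposure to compound and label | detection = fluorescence at 485 nm excitation, 525 nm emission | read-out basis = inhibition from reduced deposited-fibronectin fluorescence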
# FGF22 binding: binders of recombinant human FGF22 by thermal shift. Q9HCT0. SYPRO orange fluorescence; percent of sucrose octasulfate shift, DMSO zero. actives 1.5% (n = 340,000). activity (Tm shift, normalised), % at 9.99 µM;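 active = mean Tm shift, scaled 0 neutral to 100 positive control, at about 1.3% or above, every replicate too, limit read from the data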
# SIRT5 inh: sirtuin-5 (human) deacylase inhibition | Q9NXA8 | Purified SirT5, succinyl-peptide AMC, trypsin-coupled fluorescence | inhibition, % at 15 µM | actives 1.1% (n = 330,000); in the data active = inhibition above about 15%
# Target sequence (Q9NXA8 whole entry, looked up): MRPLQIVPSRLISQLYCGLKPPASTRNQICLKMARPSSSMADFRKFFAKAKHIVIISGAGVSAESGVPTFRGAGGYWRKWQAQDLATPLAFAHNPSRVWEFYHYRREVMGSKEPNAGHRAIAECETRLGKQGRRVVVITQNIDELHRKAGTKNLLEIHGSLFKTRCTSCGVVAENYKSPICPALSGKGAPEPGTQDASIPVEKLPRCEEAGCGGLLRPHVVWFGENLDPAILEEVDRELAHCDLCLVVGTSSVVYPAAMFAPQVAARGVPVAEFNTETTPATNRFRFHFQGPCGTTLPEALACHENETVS
# DENV2 CPE rescue: inhibitors of DENV2 cytopathic effect; actives 1.7% (n = 350,000); DENV2-infected cells, cytopathic effect rescue, plate reader; CPE inhibition, % at 9.99 µM; AID 651640; in the data active = CPE inhibition above about 20%, passing the limit was not always enough; tested in BHK-21 cells
# XiGFP reactiv: reactivates the inactive X chromosome in mouse fibroblasts | actives 0.055% (n = 360,000) | XiGFP mouse fibroblasts, % GFP-positive cells imaging, 3 d; cells co-treated with 5-aza-dC sensitizer; scaled so ellipticine positive control = 100% | AID 743238 | activation, % at 7.58 µM;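 active = mean normalized replicate activation at least 10% and every replicate at or above 10%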
#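 System: XiGFP fibroblasts, SV40-immortalized. Medium: DMEM plus 5-aza-dC sensitizer. Doses: single point. Timing: 3 d treatment, 15 min room-temperature fixation. Control set: ellipticine 6 µM.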
# ARNT-TACC3 inh: disrupts binding between human ARNT and TACC3. Q9Y6A5. AlphaScreen His-ARNT PAS-B/GST-TACC3 binding, luminescence; TACC3 fragment carries E629A point mutation. inhibition, % at 9.99 µM. actives 0.66% (n = 390,000). AID 623870;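 active = mean inhibition of replicates at least 50% and at least half of replicates each reaching 50%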
# A number is an active result; n = inactive; u = inconclusive; x = not tested or not shown.
SMILES,FN deposition inh,FGF22 binding,SIRT5 inh,DENV2 CPE rescue,XiGFP reactiv,ARNT-TACC3 inh
COc1ccc(C(=O)C2CCN(C(=S)NCCc3ccc(OC)c(OC)c3)CC2)cc1,n,n,n,n,n,n
CN(C)S(=O)(=O)c1ccc2c(c1)nc(CCC(=O)NCC(=O)Nc1ccc(F)c(F)c1F)n2C,n,44,x,n,n,x
Cn1c(=O)c2c(nc(NCCNC(=O)c3ccco3)n2Cc2ccc(F)cc2)n(C)c1=O,n,1.8,n,n,n,n
CCCCn1c(N)c(N(CCOC)C(=O)c2c(CC)noc2C)c(=O)[nH]c1=O,n,n,19.7,n,n,n
O=C(NC[C@@H]1N[C@@H](CO)[C@@H]1c1ccccc1)c1ccccc1F,n,n,n,29,n,n
O=C(NCCc1c[nH]c2ccccc12)c1ccc(Br)o1,n,2.3,n,n,n,n
COCC(=O)Nc1ccc2c(c1)C(=O)N(C)C[C@H](OC)[C@H](C)CN(C(=O)c1cnccn1)[C@@H](C)CO2,n,n,n,n,n,n
COc1ccc(S(=O)(=O)Nc2ccc3c(c2)CC(=O)N([C@H](C)CO)C[C@@H](C)[C@H](CN(C)C(=O)NC(C)C)O3)cc1,n,n,n,n,n,n
O=C(O)c1ccc(Nc2cc(Cl)c3nonc3c2[N+](=O)[O-])cc1,n,n,n,n,n,n
CCO[C@H]1OC(C(=O)NCc2nc3ccccc3[nH]2)=C[C@@H](c2csc3ccccc23)[C@@H]1CCCO,n,n,n,u,n,n
C[C@@H]1CN([C@H](C)CO)C(=O)c2cc(NC(=O)C3CC3)ccc2O[C@@H]1CN(C)S(C)(=O)=O,x,n,n,n,n,n
C[C@@H]1CCCCO[C@H](CN(C)C(=O)c2ccccc2)[C@H](C)CN([C@@H](C)CO)C(=O)c2cc(NC(=O)CCC(F)(F)F)ccc2O1,n,n,n,n,n,n
Cc1nn(-c2ccccc2)c(C)c1/C=C1\C(=O)N(C)C(=S)N1C,n,43,n,n,n,n
C[C@H]1CN([C@@H](C)CO)C(=O)c2cc(NS(=O)(=O)c3ccc(F)cc3)ccc2O[C@H]1CN(C)C(=O)Nc1ccc(C(F)(F)F)cc1,x,n,n,n,n,n
C/C(N)=C(/C#N)C(=O)CSc1nnc(Nc2ccccc2)s1,n,n,18,n,n,n
COc1ccc2c3c(n(C)c2c1)[C@@H](CO)N(C(=O)NC1CCCCC1)CC31CN(C)C1,x,n,n,32,n,x
O=C(CN1C(=O)NC2(CCCC2)C1=O)N1CCN(S(=O)(=O)c2ccccc2[N+](=O)[O-])CC1,n,n,n,38.3,n,n
C[C@H]1CCCCO[C@@H](CN(C)C(=O)CCC(F)(F)F)[C@@H](C)CN([C@@H](C)CO)C(=O)c2cc(NC(=O)C3CCCCC3)ccc2O1,n,n,n,n,n,n
COc1ccc(C#Cc2ccc([C@H]3[C@@H](CO)N4CCCCN(C(=O)Nc5ccc(F)cc5)C[C@H]34)cc2)cc1,x,n,n,31,n,n
COc1cccc(NC(=O)CSc2nc(C)cs2)c1,x,x,x,x,x,n
COc1ccc(CN(C)C[C@@H]2OCCCC[C@@H](C)Oc3ccc(NS(=O)(=O)c4cccs4)cc3C(=O)N([C@@H](C)CO)C[C@H]2C)cc1,x,n,n,27,n,n
Cc1ccc(S(=O)(=O)N(C)C[C@H]2Oc3ccc(NC(=O)CCCN(C)C)cc3CC(=O)N([C@@H](C)CO)C[C@H]2C)cc1,x,n,n,43,n,n
COc1ccc(CCN(Cc2cc3ccc(C)cc3n3nnnc23)C(C)=O)cc1OC,n,n,26,n,n,n
O=C(Nc1ccc(F)cc1)N1CCCCN2[C@H](CO)[C@H](c3ccc(-c4ccncc4)cc3)[C@H]2C1,x,n,n,n,n,n
COC(=O)[C@@H]1[C@@H](CO)[C@@H]2Cn3c(cccc3=O)[C@@H]2N1CC1CCOCC1,x,n,n,n,n,n

# Screening data deposited in PubChem by Broad Institute.
